From ChEMBL document CHEMBL1141084, “Analogues of thiolactomycin as potential antimalarial agents” (J Med Chem, 2005)

Columns and labels:
Trypanosoma cruzi = assay: Inhibitory concentration against Trypanosoma cruzi [Tulahuen strain C2C4] in rat skeletal myoblasts upon incubation at 37 degrees C for 4 days in 5% CO2; assay type: functional, organism-based; settings: Trypanosoma cruzi, 96 h
Leishmania donovani = assay: Inhibitory concentration against amastigotes of Leishmania donovani strain MHOM/ET/67/L82 upon incubation at 37 degrees C for 72 hours using alamar blue
[1] = molecular target: T1, Beta-ketoacyl-ACP-synthase III (Plasmodium falciparum) (UniProt O77078); assay: Percent inhibition of recombinant Plasmodium falciparum beta-Ketoacyl-acyl carrier protein synthase III activity (MBP-pfKASIII) expressed in E. coli cells using [1-14C]acetyl-CoA as radioligand upon incubation at 37 degrees C for 15 minutes with compound dissolved in 2% DMSO at 10 uM; NA = no activity
T1 sequence (whole entry): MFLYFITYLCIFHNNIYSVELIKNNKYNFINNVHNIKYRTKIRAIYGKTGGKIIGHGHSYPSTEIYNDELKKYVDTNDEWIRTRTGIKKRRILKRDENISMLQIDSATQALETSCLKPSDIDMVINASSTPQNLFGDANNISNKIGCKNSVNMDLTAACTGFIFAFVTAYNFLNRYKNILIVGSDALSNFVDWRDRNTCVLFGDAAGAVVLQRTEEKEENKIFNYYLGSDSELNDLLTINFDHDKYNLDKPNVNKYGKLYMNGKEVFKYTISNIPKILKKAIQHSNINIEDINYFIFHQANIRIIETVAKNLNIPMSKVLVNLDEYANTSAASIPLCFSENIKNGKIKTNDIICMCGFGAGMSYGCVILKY
Method in brief: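 MBP-fused pfKASIII from E. coli BL21(DE3) codon+RIL, amylose-purified, 500 ng per reaction. Buffer: 100 mM NaH2PO4 pH 6.6, with 25 µM E. coli ACP prereduced with 1 mM β-mercaptoethanol (37 °C, 30 min), 1 µg E. coli FabD, 65 µM malonyl-CoA and 45 µM [1-14C]acetyl-CoA. 2% DMSO final; 37 °C, 15 min. Read-out: filter disks, TCA-washed, scintillation-counted.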

Plasmodium falciparum = assay: In vitro inhibitory concentration against chloroquine-resistant, pyrimethamine-resistant Plasmodium falciparum K1; assay type: functional, organism-based; settings: Plasmodium falciparum
[2] = test system: Trypanosoma brucei rhodesiense; assay: Inhibitory concentration against Trypanosoma brucei rhodesiense STIB 900 upon incubation at 37 degrees C in 5% CO2 for 72 hours; assay type: functional, organism-based; settings: Trypanosoma brucei, 72 h
[3] = molecular target: T1, Beta-ketoacyl-ACP-synthase III (Plasmodium falciparum); assay: Percent inhibition of Plasmodium falciparum beta-Ketoacyl-acyl carrier protein synthase III activity (MBP-pfKASIII) expressed in E. coli cells using [1-14C]acetyl-CoA as radioligand upon incubation at 37 degrees C for 15 minutes with compound dissolved in 2% DMSO at 100 uM

SMILES	IC50 (Trypanosoma cruzi)	IC50 (Leishmania donovani)	inhibition [1]	IC50 (Plasmodium falciparum)	IC50 [2]	inhibition [3]
C=CCC1(CCC)C(=O)SC(C)(CCCCCCCCCC)C1=O (configuration not stated)	47 µM	82 µM	No activity	19 µM	9 µM	–
C=CCOC1=C(CCC)C(=O)SC1(C)CCCCCCCCCC (configuration not stated)	80 µM	66 µM	No activity	1 µM	14 µM	–
CCCC1=C(O)C(C)(CCCCCCO[Si](C)(C)C(C)(C)C)SC1=O (configuration not stated)	150 µM	1 µM	No activity	37 µM	2 µM	–
CCCC1=C(O)SC(C)C1=O (configuration not stated)	> 522 µM	–	No activity	> 290 µM	288 µM	–
CCCCCCCCCCCCCCCCC1(C)SC(O)=C(C)C1=O (configuration not stated)	28 µM	–	–	25 µM	62 µM	55%
CCCCCCCCCCC1SC(O)=C(C)C1=O (configuration not stated)	164 µM	–	–	72 µM	6 µM	30%
CCC1SC(O)=C(C)C1=O (configuration not stated)	> 568 µM	–	No activity	> 316 µM	> 568 µM	–
CCCCCCCCCCCCCCCCC1(C)SC(O)=C(CCC)C1=O (configuration not stated)	13 µM	0.5 µM	–	6 µM	29 µM	20%
CCCCCCCCCCC1(C)NC(=O)C(C(C)=O)=C1O (configuration not stated)	153 µM	3 µM	No activity	63 µM	7 µM	–
CCCCCCCCCCCCCCCCC1(C)SC(O)=C(CC)C1=O (configuration not stated)	43 µM	–	–	19 µM	47 µM	65%
CCCCCCCCCCC1(C)SC(=O)C(C/C=C(/C)CCC=C(C)C)(CCC)C1=O (configuration not stated)	> 66 µM	> 66 µM	No activity	77 µM	> 200 µM	–
C=CCOC1=C(C)C(=O)SC1(C)CCCCCCCCCC (configuration not stated)	30 µM	–	–	6 µM	167 µM	5%
CC1=C(O)SC(C)C1=O (configuration not stated) [THIOLACTONE]	> 624 µM	–	No activity	> 347 µM	> 624 µM	–
CCCCCCC1(C)OC(O)=C(C)C1=O (configuration not stated)	> 424 µM	–	No activity	222 µM	247 µM	–
CCCCCCCCCCCCCCCCC1(C)SC(O)=C(Cc2ccccc2)C1=O (configuration not stated)	14 µM	2 µM	–	7 µM	32 µM	50%
CCCCCCCCCCC1(C)SC(=O)C(CCC)=C1OCCCCCCO[Si](C)(C)C(C)(C)C (configuration not stated)	14 µM	7 µM	–	3 µM	149 µM	10%
CCCCCCOCCOCCC1(C)SC(O)=C(CC)C1=O (configuration not stated)	195 µM	–	No activity	> 60 µM	119 µM	–
CCCCCCCCCCC1(C)SC(O)=C(Cc2ccccc2)C1=O (configuration not stated)	64 µM	–	–	50 µM	132 µM	70%
CCCCCCCCC1(C)SC(O)=C(CC)C1=O (configuration not stated)	165 µM	–	No activity	54 µM	157 µM	–
CCCCCCCCC1(C)SC(O)=C(C)C1=O (configuration not stated)	> 350 µM	–	–	153 µM	194 µM	10%
CC1SC(O)=C(Cc2ccccc2)C1=O (configuration not stated)	> 408 µM	–	No activity	195 µM	408 µM	–
